Reference: article PMC12039533 (Journal of Food and Drug Analysis, 2025)

Key:
[1] = biological target: T1, FLT3 (Homo sapiens, UniProt P36888); assay: HTRF KinEASE in vitro kinase assay; format: biochemical
T1 sequence (P36888 27-993): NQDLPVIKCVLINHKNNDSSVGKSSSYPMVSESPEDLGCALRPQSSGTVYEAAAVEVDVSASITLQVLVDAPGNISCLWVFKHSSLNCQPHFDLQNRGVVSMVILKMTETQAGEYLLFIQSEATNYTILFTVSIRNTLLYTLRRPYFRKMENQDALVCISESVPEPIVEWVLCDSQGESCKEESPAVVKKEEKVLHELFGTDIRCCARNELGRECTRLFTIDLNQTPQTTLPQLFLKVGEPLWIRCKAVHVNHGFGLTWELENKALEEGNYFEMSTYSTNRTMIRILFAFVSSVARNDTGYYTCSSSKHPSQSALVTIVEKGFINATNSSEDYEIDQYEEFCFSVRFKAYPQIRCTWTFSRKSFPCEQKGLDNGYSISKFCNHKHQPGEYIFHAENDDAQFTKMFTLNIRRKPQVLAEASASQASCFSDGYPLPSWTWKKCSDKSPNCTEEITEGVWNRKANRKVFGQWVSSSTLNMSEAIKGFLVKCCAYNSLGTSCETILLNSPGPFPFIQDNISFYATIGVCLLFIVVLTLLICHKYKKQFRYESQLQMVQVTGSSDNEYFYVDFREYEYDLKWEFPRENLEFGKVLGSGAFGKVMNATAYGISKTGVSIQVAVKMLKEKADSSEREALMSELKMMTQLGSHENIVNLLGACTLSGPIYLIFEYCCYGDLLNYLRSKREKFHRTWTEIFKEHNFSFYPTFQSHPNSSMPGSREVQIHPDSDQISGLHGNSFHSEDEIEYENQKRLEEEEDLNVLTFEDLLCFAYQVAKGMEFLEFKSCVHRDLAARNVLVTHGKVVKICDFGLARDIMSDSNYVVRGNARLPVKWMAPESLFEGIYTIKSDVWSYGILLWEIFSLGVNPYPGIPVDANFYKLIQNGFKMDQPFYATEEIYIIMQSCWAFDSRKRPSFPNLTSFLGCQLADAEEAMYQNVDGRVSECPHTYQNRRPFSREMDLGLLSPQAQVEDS

[2] = biological target: SRPK1 (Homo sapiens, UniProt Q96SB4); assay: HTRF KinEASE in vitro kinase assay; format: biochemical
Chain of SRPK1 (Q96SB4 whole entry): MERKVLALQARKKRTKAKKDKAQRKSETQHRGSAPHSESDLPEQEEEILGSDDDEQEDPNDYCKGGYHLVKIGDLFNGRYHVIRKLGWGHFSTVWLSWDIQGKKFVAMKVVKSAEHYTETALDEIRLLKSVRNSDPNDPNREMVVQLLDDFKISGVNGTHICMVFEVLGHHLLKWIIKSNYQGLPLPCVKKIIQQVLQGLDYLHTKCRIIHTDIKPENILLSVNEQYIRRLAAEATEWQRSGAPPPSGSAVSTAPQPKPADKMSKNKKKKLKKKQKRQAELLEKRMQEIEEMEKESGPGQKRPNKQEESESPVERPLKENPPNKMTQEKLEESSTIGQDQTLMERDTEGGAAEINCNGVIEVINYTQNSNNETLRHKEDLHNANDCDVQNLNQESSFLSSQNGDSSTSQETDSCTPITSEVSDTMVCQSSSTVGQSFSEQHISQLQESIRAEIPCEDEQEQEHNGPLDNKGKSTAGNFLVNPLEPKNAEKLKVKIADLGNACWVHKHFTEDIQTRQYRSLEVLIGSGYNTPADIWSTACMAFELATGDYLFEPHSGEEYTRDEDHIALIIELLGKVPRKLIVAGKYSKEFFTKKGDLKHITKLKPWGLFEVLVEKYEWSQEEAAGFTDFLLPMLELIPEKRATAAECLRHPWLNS
Procedure, shortened: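 Kinase activity was measured with the HTRF KinEASE STK/TK kit, and the TR-FRET signal was read on a multilabel microplate reader. Percent inhibition was calculated from the signal, and the IC50 was derived from these inhibition rates.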

IC50 [1]: 1510 ± 440 nM
IC50 [2]: 370 ± 150 nM
Compound: COc1cc(O)c(CC=C(C)C)c(O)c1C(=O)/C=C/c1ccc(O)cc1 [XN, Xanthohumol]
